Laboratory results: ChEMBL document CHEMBL4819034, “Tricyclic-Carbocyclic RORγt Inverse Agonists-Discovery of BMS-986313” (J Med Chem, 2021)

Legend:
[1] = Cmax in cynomolgus monkey at 2 mg/kg, po; assay type: ADME, organism-based, Macaca fascicularis; design: route oral, dose 2 mg/kg; settings: in vivo
Outline: (§1)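 Single-dose PK, IV and PO. Doses: mouse and rat 2 mg/kg IV / 4 mg/kg PO; dog and cyno 1 mg/kg IV, with 1 or 2 mg/kg PO.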

Mus musculus [2] = assay: Protection against imiquimod-induced C57BL/6 mouse model of psoriasis assessed as reduction in IL-17A mRNA levels at 20 mg/kg, po BID for 7 days by RT-PCR analysis relative to control; assay type: functional; design: scale not given: the % may be the effect or the level left; settings: time 7 day
Mus musculus [3] = assay: Protection against recombinant human IL23-induced acanthosis C57BL/6 mouse model assessed as reduction in IL-17A mRNA levels at 3 mg/kg, po BID BID for 10 days by qRT-PCR analysis relative to control; assay type: functional; design: scale not given: the % may be the effect or the level left; settings: time 10 day
Outline: (§2)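 In the IL-23 ear-injection model in C57BL/6 mice with BID oral dosing, ear tissue was collected from all animals at study end on day 10. IL-17A and IL-17F mRNA expression was quantified by qPCR and compared with the placebo arm.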

Mus musculus [4] = assay: Protection against imiquimod-induced C57BL/6 mouse model of psoriasis assessed as inhibition of skin thickening at 10 mg/kg, po BID for 7 days and measured every day for 8 days relative to control; assay type: functional; settings: C57BL/6, po, 168 h, time 7 day
[5] = Permeability across apical to basolateral membrane in human Caco-2 cells; assay type: ADME, cell-based; settings: read-out: permeability
Outline: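 Caco-2 monolayer permeability, apical-to-basolateral direction (Pc, nm/s). An efflux ratio is also reported.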

[6] = Metabolic stability in mouse liver microsomes assessed as parent compound remaining; assay type: ADME, Microsome
Outline: (§3)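 Test compound at 0.5 μM initial concentration incubated with human, mouse or rat liver microsomes (protein 1 mg/mL). Metabolic stability reported as percent of parent compound remaining after incubation.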

[7] = molecular target: T1, Nuclear receptor ROR-beta (Homo sapiens, UniProt Q92753); assay: Inverse agonist activity at Gal4-fused RORbeta (unknown origin)
T1 sequence (Q92753 whole entry): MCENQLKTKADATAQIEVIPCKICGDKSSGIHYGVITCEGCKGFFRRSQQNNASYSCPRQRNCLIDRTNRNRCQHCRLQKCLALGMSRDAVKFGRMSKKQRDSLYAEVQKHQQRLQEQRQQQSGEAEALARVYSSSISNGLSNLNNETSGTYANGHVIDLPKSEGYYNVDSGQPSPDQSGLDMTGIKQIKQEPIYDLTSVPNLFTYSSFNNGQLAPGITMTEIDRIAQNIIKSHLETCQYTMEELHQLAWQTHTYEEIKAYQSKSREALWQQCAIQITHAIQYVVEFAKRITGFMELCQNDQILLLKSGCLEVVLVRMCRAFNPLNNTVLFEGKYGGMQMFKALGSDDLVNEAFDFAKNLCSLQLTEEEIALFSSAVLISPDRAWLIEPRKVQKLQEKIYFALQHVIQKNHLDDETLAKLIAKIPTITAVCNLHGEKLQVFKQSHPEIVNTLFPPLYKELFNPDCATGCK

Cytochrome P450 2C19 = Cytochrome P450 2C19 (Homo sapiens, UniProt P33261); assay: Inhibition of CYP2C19 (unknown origin); assay type: ADME
Cytochrome P450 2C19, sequence (P33261 whole entry): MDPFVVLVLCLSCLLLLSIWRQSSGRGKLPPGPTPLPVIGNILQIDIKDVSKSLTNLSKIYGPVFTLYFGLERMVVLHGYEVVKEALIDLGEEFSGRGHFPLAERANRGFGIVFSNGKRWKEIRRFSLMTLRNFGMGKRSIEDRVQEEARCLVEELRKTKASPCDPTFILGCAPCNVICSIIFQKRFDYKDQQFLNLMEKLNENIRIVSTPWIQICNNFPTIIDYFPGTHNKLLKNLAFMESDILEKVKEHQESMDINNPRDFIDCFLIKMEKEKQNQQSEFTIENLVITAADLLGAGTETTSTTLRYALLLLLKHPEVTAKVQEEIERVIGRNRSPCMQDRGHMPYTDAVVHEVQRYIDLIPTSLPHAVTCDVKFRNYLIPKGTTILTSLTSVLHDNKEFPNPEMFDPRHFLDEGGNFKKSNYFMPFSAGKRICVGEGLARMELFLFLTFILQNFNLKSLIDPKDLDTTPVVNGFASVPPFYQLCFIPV

[8] = Protein binding in mouse assessed as unbound fraction; assay type: ADME
[9] = molecular target: T2, Oxysterols receptor LXR-alpha (Homo sapiens, UniProt Q13133); assay: Inverse agonist activity at LXRalpha (unknown origin)
T2 sequence (Q13133 whole entry): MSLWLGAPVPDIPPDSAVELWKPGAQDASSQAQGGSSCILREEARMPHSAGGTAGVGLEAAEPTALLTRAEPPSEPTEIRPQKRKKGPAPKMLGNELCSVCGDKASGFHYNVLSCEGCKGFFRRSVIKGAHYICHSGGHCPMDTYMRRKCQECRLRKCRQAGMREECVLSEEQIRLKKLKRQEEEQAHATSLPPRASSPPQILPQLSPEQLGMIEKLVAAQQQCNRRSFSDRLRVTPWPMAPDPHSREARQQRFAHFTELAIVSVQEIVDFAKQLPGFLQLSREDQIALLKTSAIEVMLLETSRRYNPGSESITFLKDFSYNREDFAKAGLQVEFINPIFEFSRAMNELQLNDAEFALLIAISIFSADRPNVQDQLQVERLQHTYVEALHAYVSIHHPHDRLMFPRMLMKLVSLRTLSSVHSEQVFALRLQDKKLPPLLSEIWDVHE

Cytochrome P450 2C9 = Cytochrome P450 2C9 (Homo sapiens, UniProt P11712); assay: Inhibition of CYP2C9 (unknown origin); assay type: ADME
Cytochrome P450 2C9, sequence (P11712 whole entry): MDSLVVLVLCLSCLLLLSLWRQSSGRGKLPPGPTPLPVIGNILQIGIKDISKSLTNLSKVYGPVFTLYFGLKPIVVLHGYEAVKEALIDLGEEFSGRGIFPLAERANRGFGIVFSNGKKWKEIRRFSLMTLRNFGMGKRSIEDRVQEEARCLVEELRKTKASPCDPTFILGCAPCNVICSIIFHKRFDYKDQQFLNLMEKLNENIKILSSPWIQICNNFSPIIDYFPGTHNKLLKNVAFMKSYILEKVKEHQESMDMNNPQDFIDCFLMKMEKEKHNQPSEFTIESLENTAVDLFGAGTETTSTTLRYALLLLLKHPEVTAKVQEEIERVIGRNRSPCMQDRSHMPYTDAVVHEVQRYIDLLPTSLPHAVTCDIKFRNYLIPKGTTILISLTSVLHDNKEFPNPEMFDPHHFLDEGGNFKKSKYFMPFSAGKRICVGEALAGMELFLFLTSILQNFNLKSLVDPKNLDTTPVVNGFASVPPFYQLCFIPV

[10] = Volume of distribution at steady state in mouse at 2 mg/kg, iv; assay type: ADME, organism-based; settings: in vivo, read-out: Vdss
Outline: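 Single intravenous dose: mouse and rat 2 mg/kg, dog and cynomolgus 1 mg/kg. Steady-state volume of distribution was derived from the IV arm. Values are means from three or more animals.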

Cytochrome P450 1A2 = molecular target: T3, Cytochrome P450 1A2 (Homo sapiens, UniProt P05177); assay: Inhibition of CYP1A2 (unknown origin); assay type: ADME
T3 sequence (P05177 whole entry): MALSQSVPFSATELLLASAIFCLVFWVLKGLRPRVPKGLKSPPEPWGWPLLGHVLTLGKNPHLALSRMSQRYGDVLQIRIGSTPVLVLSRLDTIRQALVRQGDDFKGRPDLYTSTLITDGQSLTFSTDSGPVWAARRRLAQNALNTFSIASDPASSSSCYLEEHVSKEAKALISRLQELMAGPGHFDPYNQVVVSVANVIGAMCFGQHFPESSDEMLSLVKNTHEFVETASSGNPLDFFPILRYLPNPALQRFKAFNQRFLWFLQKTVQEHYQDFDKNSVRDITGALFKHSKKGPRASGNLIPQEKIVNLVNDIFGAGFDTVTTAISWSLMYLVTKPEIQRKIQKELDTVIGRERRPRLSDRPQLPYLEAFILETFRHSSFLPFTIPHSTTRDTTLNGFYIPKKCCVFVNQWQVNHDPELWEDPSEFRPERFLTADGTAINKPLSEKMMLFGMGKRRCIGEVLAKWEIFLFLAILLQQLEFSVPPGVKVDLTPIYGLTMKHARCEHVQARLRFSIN

[11] = Oral bioavailability in mouse at 4 mg/kg; assay type: ADME, organism-based; settings: in vivo; outline: as §1
Mus musculus [12] = assay: Protection against recombinant human IL23-induced acanthosis C57BL/6 mouse model assessed as reduction in IL-17A mRNA levels at 6 mg/kg, po BID BID for 10 days by qRT-PCR analysis relative to control; assay type: functional; design: scale not given: the % may be the effect or the level left; settings: time 10 day; outline: as §2
[13] = Metabolic stability in rat liver microsomes assessed as parent compound remaining; assay type: ADME, Microsome; outline: as §3
Mus musculus [14] = assay: Protection against imiquimod-induced C57BL/6 mouse model of psoriasis assessed as change in skin thickness at 5 mg/kg, po BID for 7 days and measured every day for 8 days relative to control; assay type: functional; settings: time 7 day
Cytochrome P450 3A4 = Cytochrome P450 3A4 (Homo sapiens, UniProt P08684); assay: Inhibition of CYP3A4 (unknown origin); assay type: ADME
Cytochrome P450 3A4, sequence (P08684 whole entry): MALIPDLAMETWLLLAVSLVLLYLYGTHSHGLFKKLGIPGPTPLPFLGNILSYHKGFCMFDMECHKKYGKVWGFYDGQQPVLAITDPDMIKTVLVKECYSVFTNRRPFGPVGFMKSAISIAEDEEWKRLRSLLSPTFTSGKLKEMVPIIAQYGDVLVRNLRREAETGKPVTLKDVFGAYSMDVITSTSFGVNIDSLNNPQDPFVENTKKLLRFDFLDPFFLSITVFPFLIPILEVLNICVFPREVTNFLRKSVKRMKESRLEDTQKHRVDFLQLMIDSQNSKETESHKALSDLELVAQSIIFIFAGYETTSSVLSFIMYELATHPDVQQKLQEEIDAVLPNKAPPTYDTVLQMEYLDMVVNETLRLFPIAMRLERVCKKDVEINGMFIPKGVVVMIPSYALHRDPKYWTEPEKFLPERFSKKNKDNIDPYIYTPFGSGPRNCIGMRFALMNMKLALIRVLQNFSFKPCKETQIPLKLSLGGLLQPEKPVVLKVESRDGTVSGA

[15] = AUC (0 to 24 hrs) in rat at 4 mg/kg, po; assay type: ADME, organism-based; design: time < 24 hr, route oral, dose 4 mg/kg; settings: in vivo
[16] = Cmax in mouse at 4 mg/kg, po; assay type: ADME, organism-based; design: route oral, dose 4 mg/kg; settings: in vivo; outline: as §1
[17] = AUC (0 to 24 hrs) in dog at 2 mg/kg, po; assay type: ADME, organism-based, Canis lupus familiaris; design: time < 24 hr, route oral, dose 2 mg/kg; settings: in vivo

CC(C)(O)C(=O)N[C@@H]1CC[C@@]2(S(=O)(=O)c3ccc(F)cc3)c3ccc(C(F)(C(F)(F)F)C(F)(F)F)cc3CC[C@@H]12
Cmax [1]: 1100 nM
Activity (Mus musculus [2]): 91.5%
Activity (Mus musculus [3]): 2.7%
inhibition in vivo at 10 mg/kg (Mus musculus [4]): 39.6%
Papp A→B [5]: 10.6 ×10⁻⁶ cm/s
Stabilty [6]: 92%
EC50 [7]: > 10 µM
IC50 (Cytochrome P450 2C19): 19 µM
fraction unbound [8]: 0.006
EC50 [9]: > 5 µM
IC50 (Cytochrome P450 2C9): 12 µM
Vd [10]: 3 L/kg
IC50 (Cytochrome P450 1A2): 20 µM
bioavailability [11]: 100%
Activity (Mus musculus [12]): 64.9%
Stabilty [13]: 100%
Activity (Mus musculus [14]): 67.2%
IC50 (Cytochrome P450 3A4): 11 µM
AUC(0-t) at 24 h [15]: 17 µM·h
Cmax [16]: 2200 nM
AUC(0-t) at 24 h [17]: 59.8 µM·h
